The subject of one data set is L1210. Nature of the data set: Antiproliferative activity against mouse L1210 cells after 48 hrs by Coulter counter method. The class given is functional, cell-based. Conditions: L1210, 48 h. In a few lines: (§1)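 Cell count assay in 96-well microtiter plates; (5–7.5) × 10⁴ tumor cells per well plus test compound. Cells proliferated at 37 °C in humidified CO₂-controlled atmosphere, 48 h for murine leukemia L1210, 72 h for human lymphocytic CEM and cervix carcinoma HeLa. Counted by Coulter counter; IC₅₀ is the concentration that inhibits proliferation by 50%.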

For the next data set, the system named is HeLa. Nature of the data set: Antiproliferative activity against human HeLa cells after 72 hrs by Coulter counter method. The class given is functional, cell-based. The procedure, abridged: as §1
For a further data set, the system named is CCRF-CEM. The experiment in a line: Antiproliferative activity against human CEM cells after 72 hrs by Coulter counter method. The class given is functional, cell-based. The procedure, abridged: as §1
For data set [1], the system named is Human alphaherpesvirus 3. Nature of the data set: Antiviral activity against thymidine kinase-deficient Varicella Zoster virus 07-1 strain infected in HELF cells assessed as inhibition of virus-induced plaque formation. The class given is functional, organism-based. The note with it: Human alphaherpesvirus 3, 07-1, HELF. In a few lines:
(§2)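 Confluent human embryonic lung fibroblast monolayers in 96-well plates were infected with 100 CCID50 of virus or, for VZV, 20 PFU, in the presence of varying compound concentrations. For HCMV/VZV-type assays, residual virus was removed after 1–2 h before compound addition. Cytopathicity or plaque formation was scored once complete in untreated infected controls. Highest concentration tested was 100 μM.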

Data set [2] has as its system Human alphaherpesvirus 3. The experiment in a line: Antiviral activity against thymidine kinase-deficient Varicella Zoster virus Oka strain infected in HELF cells assessed as inhibition of virus-induced plaque formation. The class given is functional, organism-based. The note with it: Human alphaherpesvirus 3, strain Oka vaccine. The procedure, abridged: as §2
In data set [3] the test system is Human betaherpesvirus 5. The experiment in a line: Antiviral activity against Human cytomegalovirus AD169 strain infected in HELF cells assessed as inhibition of virus-induced cytopathogenicity. The class given is functional, organism-based. Conditions: Human betaherpesvirus 5, AD169, HELF. The procedure, abridged:
(§3)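 Confluent human embryonic lung fibroblasts in 96-well plates inoculated with 100 CCID₅₀ HCMV. Residual virus removed after 1–2 h, then cultures incubated with varying compound concentrations. Cytopathicity scored once complete in untreated infected controls. EC₅₀ is the concentration reducing virus-induced cytopathicity by 50%.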

A short description of data set [4]: Cytotoxicity against HELF cells assessed as alteration of cell morphology by microscopic analysis. The class given is cell-based. Conditions: human. The procedure, abridged:
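Uninfected Hel fibroblast cultures exposed to compound alongside antiviral assays. Minimal cytotoxic concentration (MCC) is the concentration giving microscopically visible alteration of normal cell morphology.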

For data set [5], the system named is Human alphaherpesvirus 1. The experiment in a line: Antiviral activity against Human herpesvirus 1 KOS strain infected in HELF cells assessed as inhibition of virus-induced cytopathogenicity. The class given is functional, organism-based. The note with it: Human alphaherpesvirus 1, KOS. In a few lines: as §2
Data set [6] is described as follows: Cytotoxicity against HELF cells after by Coulter counter method. The data set is classed as cell-based. The note with it: human. The procedure, abridged:
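Hel fibroblast proliferation measured by Coulter Counter cell count in presence of compound. CC₅₀ is the concentration (μM) reducing cell proliferation by 50%.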

A further data set has as its system Human alphaherpesvirus 2. Nature of the data set: Antiviral activity against Human herpesvirus 2 G strain infected in HELF cells assessed as inhibition of virus-induced cytopathogenicity. The data set is classed as functional, organism-based. Conditions: Human alphaherpesvirus 2, strain G. The procedure, abridged: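 Confluent Hel fibroblast cultures in 96-well plates inoculated with 100 CCID₅₀ virus in presence of varying compound concentrations. Cytopathicity recorded once complete in untreated virus-infected controls. EC₅₀ is the concentration reducing virus-induced cytopathogenicity by 50%; compounds tested up to 100 μM.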

Data set [7] deals with Human betaherpesvirus 5. Nature of the data set: Antiviral activity against Human cytomegalovirus Davis strain infected in HELF cells assessed as inhibition of virus-induced cytopathogenicity. The data set is classed as functional, organism-based. The note with it: Human betaherpesvirus 5, Davis. In a few lines:
as §3

The test system of data set [8] is Human alphaherpesvirus 1. The experiment in a line: Antiviral activity against thymidine kinase-deficient acyclovir-resistant Human herpesvirus 1 KOS strain infected in HELF cells assessed as inhibition of virus-induced cytopathogenicity. The class given is functional, organism-based. The note with it: Human alphaherpesvirus 1, KOS. In a few lines: as §2

For the molecule `C#C[C@@]1(O)[C@@H](CO)O[C@@H](n2c(C(F)(F)F)cc3c(N)ncnc32)[C@@H]1O`, the IC50 in the data set with L1210, with HeLa and in the data set on CCRF-CEM was greater than 250 µM in each case.
On to `C#C[C@@]1(O)[C@@H](CO)O[C@@H](n2cnc3c(-c4ccc(OC)cc4)ncnc32)[C@@H]1O`, for which the IC50 with L1210, with HeLa and with CCRF-CEM was greater than 250 µM each time.
As for `CC[C@@]1(O)[C@@H](CO)O[C@@H](n2cc(Cl)c3c(N)ncnc32)[C@@H]1O`, the EC50 was 3.74 µM in the data set with Human alphaherpesvirus 3 [1]; 1.71 µM with Human alphaherpesvirus 3 [2]; 1.79 µM with Human betaherpesvirus 5 [3]; 2.1 µM with Human alphaherpesvirus 1 [5]; 0.63 µM in the data set with Human alphaherpesvirus 2; greater than 4 µM in the data set on Human betaherpesvirus 5 [7]. Also, in the data set with Human alphaherpesvirus 1 [8], the EC50 was 1.27 µM. Further, the IC50 in the data set on L1210 was 1.2 µM; with HeLa, 4.4 µM; in the data set with CCRF-CEM it was 2.6 µM. Moreover, the MCC in data set [4] fell in the range of 4 to 20 µM. Besides, the midpoint of cytotoxicity in data set [6], the CC50, lay at 3.41 µM.
For the molecule `C#C[C@@]1(O)[C@@H](CO)O[C@@H](n2cc(Br)c3c(Cl)ccnc32)[C@@H]1O`, the EC50 in the data set with Human alphaherpesvirus 3 [1] is 2.27 µM; in the data set with Human alphaherpesvirus 3 [2], 2.76 µM; in the data set on Human betaherpesvirus 5 [3], 0.36 µM; in the data set on Human alphaherpesvirus 1 [5] it was 6.67 µM; with Human alphaherpesvirus 2, greater than 100 µM; in the data set with Human betaherpesvirus 5 [7] it was 0.35 µM. Further, the EC50 with Human alphaherpesvirus 1 [8] was 5.83 µM. Also, the IC50 with L1210 came to 30 µM; in the data set with HeLa, 0.89 µM; in the data set with CCRF-CEM, 0.56 µM. The MCC in data set [4] is no less than 100 µM. The same molecule displayed a CC50 in [6] of 0.35 µM.
As for `C#C[C@@]1(O)[C@@H](CO)O[C@@H](n2cc(I)c3c(N)ccnc32)[C@@H]1O`, the IC50 in the data set on L1210 was determined as 0.044 µM; in the data set with HeLa, 0.18 µM; in the data set with CCRF-CEM it was 0.31 µM.
The matching figures for `C#Cc1cn([C@@H]2O[C@H](CO)[C@](O)(C#C)[C@H]2O)c2ncnc(N)c12`: 159 µM, 114 µM and 63 µM.
As to `C#C[C@@]1(O)[C@@H](CO)O[C@@H](n2cc(I)c3c(Cl)ccnc32)[C@@H]1O`, the EC50 was 8.26 µM in the data set with Human alphaherpesvirus 3 [1]; 9.82 µM with Human alphaherpesvirus 3 [2]; 2.31 µM in the data set with Human betaherpesvirus 5 [3]; greater than 100 µM in the data set on Human alphaherpesvirus 1 [5]; greater than 100 µM with Human alphaherpesvirus 2; 0.66 µM with Human betaherpesvirus 5 [7]. The EC50 in the data set with Human alphaherpesvirus 1 [8] is greater than 100 µM. The values for the IC50 in the data set with L1210, with HeLa and with CCRF-CEM were 20 µM, 1.1 µM and 0.26 µM, respectively. The MCC in data set [4] was in the range of 20 to 100 µM. In [6], this molecule returned a CC50 of 0.16 µM.
Turning to `C#C[C@@]1(O)[C@@H](CO)O[C@@H](n2cnc3c(-c4ccc(Cl)cc4)ncnc32)[C@@H]1O`, the results for the IC50 in the data set on L1210, in the data set on HeLa and with CCRF-CEM were 225 µM, 170 µM and 124 µM, respectively.
Take `C#C[C@@]1(O)[C@@H](CO)O[C@@H](n2ccc3c(Cl)ccnc32)[C@@H]1O`: the EC50 with Human alphaherpesvirus 3 [1], in the data set on Human alphaherpesvirus 3 [2], in the data set with Human betaherpesvirus 5 [3], in the data set with Human alphaherpesvirus 1 [5], in the data set on Human alphaherpesvirus 2 and with Human betaherpesvirus 5 [7] was greater than 100 µM in each case. In addition, the EC50 in the data set with Human alphaherpesvirus 1 [8] is greater than 100 µM. Further, the IC50 in the data set on L1210 worked out at 197 µM; in the data set with HeLa it was 135 µM; in the data set on CCRF-CEM, 86 µM. In data set [4], the MCC was 20 to 100 µM.
`Nc1ccn(C[C@@H](CO)OCP(=O)(O)O)c(=O)n1` [CIDOFOVIR]: the EC50 with Human betaherpesvirus 5 [3] was 1.59 µM; in the data set on Human alphaherpesvirus 1 [5], 1.5 µM; in the data set with Human alphaherpesvirus 2 it was 1.2 µM; in the data set with Human betaherpesvirus 5 [7] it was 1.45 µM. The MCC in data set [4] was 250 to 300 µM.
Regarding `C#C[C@@]1(O)[C@@H](CO)O[C@@H](n2cnc3c(-c4ccc(C)cc4)ncnc32)[C@@H]1O`, the figures for the IC50 in the data set on L1210, in the data set with HeLa and with CCRF-CEM were 205 µM, greater than 250 µM and 154 µM, respectively.
For `Nc1nc2c(ncn2COC(CO)CO)c(=O)[nH]1` [GANCICLOVIR], the MCC in data set [4] lay within 100 to 350 µM.
For the molecule `Nc1nc2c(ncn2COCCO)c(=O)[nH]1` [ACYCLOVIR], the MCC in [4] lay within 250 to 440 µM. Further, the CC50 in data set [6] is greater than 440 µM.
In the case of `C#C[C@@]1(O)[C@@H](CO)O[C@@H](n2cnc3c(-c4ccc(F)cc4)ncnc32)[C@@H]1O`, the IC50 in the data set with L1210 was greater than 250 µM; in the data set with HeLa it was 220 µM; in the data set with CCRF-CEM, 223 µM.
In the same order, the values of `C#C[C@@]1(O)[C@@H](CO)O[C@@H](n2cc(-c3ccco3)c3c(N)ncnc32)[C@@H]1O` are 30 µM, 14 µM and 17 µM.
For `C#C[C@@]1(O)[C@@H](CO)O[C@@H](n2cc(Cl)c3c(Cl)ccnc32)[C@@H]1O`, the EC50 in the data set on Human alphaherpesvirus 3 [1] is 3.06 µM; in the data set on Human alphaherpesvirus 3 [2] it was 16.6 µM; in the data set with Human betaherpesvirus 5 [3], 0.51 µM; in the data set on Human alphaherpesvirus 1 [5] it was 16.3 µM; with Human alphaherpesvirus 2 it was greater than 100 µM; with Human betaherpesvirus 5 [7], 0.53 µM. In the data set on Human alphaherpesvirus 1 [8], the EC50 is 10.6 µM. In addition, the IC50 in the data set on L1210 was 75 µM; with HeLa, 6.3 µM; with CCRF-CEM, 1.3 µM. The MCC in data set [4] is 20 to 100 µM. In data set [6], this molecule displayed a CC50 of 5.25 µM.
Consider `C#C[C@@]1(O)[C@@H](CO)O[C@@H](n2cc(C(F)(F)F)c3c(N)ncnc32)[C@@H]1O`, for which the results for the IC50 in the data set on L1210, in the data set on HeLa and in the data set with CCRF-CEM were 0.11 µM, 0.75 µM and 0.36 µM, respectively.
In the case of `C#C[C@@]1(O)[C@@H](CO)O[C@@H](n2cc(Cl)c3c(N)ccnc32)[C@@H]1O`, the EC50 is 17.5 µM in the data set with Human alphaherpesvirus 3 [1], greater than 100 µM in the data set on Human alphaherpesvirus 3 [2], greater than 100 µM in the data set with Human betaherpesvirus 5 [3] and 20 µM in the data set with Human betaherpesvirus 5 [7]. The IC50 was 0.98 µM in the data set on L1210, 1.7 µM with HeLa and 5.4 µM in the data set on CCRF-CEM. In addition, the MCC in [4] was no less than 100 µM.
With `C#C[C@@]1(O)[C@@H](CO)O[C@@H](n2cnc3c(N)ncnc32)[C@@H]1O`, the EC50 with Human alphaherpesvirus 3 [1] was 1.64 µM; in the data set with Human alphaherpesvirus 3 [2] it was 1.82 µM; in the data set on Human betaherpesvirus 5 [3], no less than 4 µM; in the data set with Human alphaherpesvirus 1 [5], greater than 4 µM; with Human alphaherpesvirus 2, greater than 4 µM; in the data set with Human betaherpesvirus 5 [7], no less than 4 µM. Also, the EC50 with Human alphaherpesvirus 1 [8] was greater than 4 µM. For the same molecule, the MCC in [4] was determined as 20 µM. Further, the CC50 in data set [6] (HELF cells) lay within 0.7 to 0.73 µM.
Turning to `C#C[C@@]1(O)[C@@H](CO)O[C@@H](n2cnc3c(-c4ccccc4)ncnc32)[C@@H]1O`, the IC50 with L1210, in the data set on HeLa and in the data set with CCRF-CEM was greater than 250 µM throughout.

For the origin of these results see ChEMBL document CHEMBL4270599, “Synthesis of a 3'-C-ethynyl-β-d-ribofuranose purine nucleoside library: Discovery of C7-deazapurine analogs as potent antiproliferative nucleosides” (Eur J Med Chem, 2018).
